How the values were obtained:
[1] = biological target: T1, Adrenergic receptor alpha-2 (Rattus norvegicus, UniProt P22086+P19328+P22909); assay: The compound was evaluated for the inhibition of [3H]rauwolscine binding to alpha-2-adrenergic receptor from rat cortex
T1 sequence (P22086 whole entry): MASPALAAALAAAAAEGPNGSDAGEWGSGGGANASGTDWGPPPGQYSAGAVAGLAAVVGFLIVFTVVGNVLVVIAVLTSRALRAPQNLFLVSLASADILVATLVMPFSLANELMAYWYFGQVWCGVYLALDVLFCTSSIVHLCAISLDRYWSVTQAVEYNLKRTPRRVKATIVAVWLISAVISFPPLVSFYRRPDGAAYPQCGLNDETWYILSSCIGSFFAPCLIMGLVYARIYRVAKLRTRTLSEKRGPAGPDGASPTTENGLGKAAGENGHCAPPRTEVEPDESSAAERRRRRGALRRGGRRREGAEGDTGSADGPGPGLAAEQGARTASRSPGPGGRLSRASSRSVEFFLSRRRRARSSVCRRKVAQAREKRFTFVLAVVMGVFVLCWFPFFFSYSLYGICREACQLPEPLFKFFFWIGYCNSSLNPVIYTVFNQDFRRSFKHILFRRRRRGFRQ
T1 sequence (P19328 whole entry): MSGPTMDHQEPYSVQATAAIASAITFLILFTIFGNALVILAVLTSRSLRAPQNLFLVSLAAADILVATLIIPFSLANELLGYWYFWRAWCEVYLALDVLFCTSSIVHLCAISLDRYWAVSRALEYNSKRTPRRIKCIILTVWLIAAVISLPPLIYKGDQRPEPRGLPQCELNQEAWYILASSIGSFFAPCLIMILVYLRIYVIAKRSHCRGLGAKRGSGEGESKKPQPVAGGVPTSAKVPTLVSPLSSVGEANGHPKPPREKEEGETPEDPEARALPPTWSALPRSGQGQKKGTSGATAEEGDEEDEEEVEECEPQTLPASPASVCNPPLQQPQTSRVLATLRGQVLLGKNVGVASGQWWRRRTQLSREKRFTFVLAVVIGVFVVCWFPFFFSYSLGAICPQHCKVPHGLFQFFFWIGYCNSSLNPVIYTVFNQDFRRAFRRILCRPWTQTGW
T1 sequence (P22909 whole entry): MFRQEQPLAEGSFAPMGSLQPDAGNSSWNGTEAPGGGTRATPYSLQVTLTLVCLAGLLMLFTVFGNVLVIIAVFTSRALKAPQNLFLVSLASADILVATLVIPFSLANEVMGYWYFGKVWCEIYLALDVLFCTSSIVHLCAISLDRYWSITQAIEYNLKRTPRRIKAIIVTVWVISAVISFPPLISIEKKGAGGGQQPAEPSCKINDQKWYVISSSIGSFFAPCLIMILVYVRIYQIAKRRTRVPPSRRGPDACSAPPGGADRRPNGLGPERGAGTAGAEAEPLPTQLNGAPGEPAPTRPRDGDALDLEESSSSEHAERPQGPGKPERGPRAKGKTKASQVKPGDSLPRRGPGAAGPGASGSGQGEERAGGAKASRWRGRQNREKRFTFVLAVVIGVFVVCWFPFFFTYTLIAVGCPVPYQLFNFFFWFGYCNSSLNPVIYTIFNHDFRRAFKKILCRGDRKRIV
Method in brief: (§1)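 Washed membranes of pooled male Sprague-Dawley rat cerebral cortex in 50 mM Tris-HCl pH 7.7, 50-150 μg/mL protein. [3H]rauwolscine incubated 2 h at 4 °C, then filtration. Nonspecific binding with phentolamine 10⁻⁵ M. At least four test concentrations between 10⁻¹⁰ and 10⁻³ M, in duplicate. IC50 from logit-log plot, Ki by Cheng-Prusoff.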

[2] = biological target: T2, Adrenergic receptor alpha-1 (Rattus norvegicus, UniProt P15823+P23944+P43140); assay: The compound was evaluated for the inhibition of [3H]prazosin binding to alpha-1 adrenergic receptor from rat liver
T2 sequence (P15823 whole entry): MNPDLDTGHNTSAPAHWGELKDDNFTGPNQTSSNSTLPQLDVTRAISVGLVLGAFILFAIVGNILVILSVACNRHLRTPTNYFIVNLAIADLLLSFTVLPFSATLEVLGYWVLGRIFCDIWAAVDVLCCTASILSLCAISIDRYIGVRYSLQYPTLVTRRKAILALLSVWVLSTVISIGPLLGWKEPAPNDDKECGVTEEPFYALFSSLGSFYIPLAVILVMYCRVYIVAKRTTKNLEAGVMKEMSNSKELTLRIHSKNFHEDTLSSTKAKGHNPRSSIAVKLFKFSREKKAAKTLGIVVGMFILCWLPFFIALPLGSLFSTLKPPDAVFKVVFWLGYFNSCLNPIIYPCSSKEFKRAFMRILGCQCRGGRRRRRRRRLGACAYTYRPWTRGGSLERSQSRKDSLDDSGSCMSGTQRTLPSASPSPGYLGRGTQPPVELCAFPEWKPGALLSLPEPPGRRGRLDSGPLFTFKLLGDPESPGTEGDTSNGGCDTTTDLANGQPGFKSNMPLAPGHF
T2 sequence (P23944 whole entry): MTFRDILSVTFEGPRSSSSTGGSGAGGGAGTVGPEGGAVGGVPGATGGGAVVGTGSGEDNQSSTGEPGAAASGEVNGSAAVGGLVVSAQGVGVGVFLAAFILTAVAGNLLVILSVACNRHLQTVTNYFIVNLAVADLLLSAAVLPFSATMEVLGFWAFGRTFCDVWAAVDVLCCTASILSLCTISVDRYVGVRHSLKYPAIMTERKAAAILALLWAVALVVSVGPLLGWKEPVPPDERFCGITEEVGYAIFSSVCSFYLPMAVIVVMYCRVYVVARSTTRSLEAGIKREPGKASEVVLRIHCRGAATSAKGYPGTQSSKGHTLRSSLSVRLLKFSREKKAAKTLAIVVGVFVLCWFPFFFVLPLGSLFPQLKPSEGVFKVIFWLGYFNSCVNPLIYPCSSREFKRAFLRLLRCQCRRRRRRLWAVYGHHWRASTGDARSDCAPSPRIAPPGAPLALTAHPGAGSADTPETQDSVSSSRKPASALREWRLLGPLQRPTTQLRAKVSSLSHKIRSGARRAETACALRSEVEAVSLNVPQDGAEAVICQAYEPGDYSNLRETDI
T2 sequence (P43140 whole entry): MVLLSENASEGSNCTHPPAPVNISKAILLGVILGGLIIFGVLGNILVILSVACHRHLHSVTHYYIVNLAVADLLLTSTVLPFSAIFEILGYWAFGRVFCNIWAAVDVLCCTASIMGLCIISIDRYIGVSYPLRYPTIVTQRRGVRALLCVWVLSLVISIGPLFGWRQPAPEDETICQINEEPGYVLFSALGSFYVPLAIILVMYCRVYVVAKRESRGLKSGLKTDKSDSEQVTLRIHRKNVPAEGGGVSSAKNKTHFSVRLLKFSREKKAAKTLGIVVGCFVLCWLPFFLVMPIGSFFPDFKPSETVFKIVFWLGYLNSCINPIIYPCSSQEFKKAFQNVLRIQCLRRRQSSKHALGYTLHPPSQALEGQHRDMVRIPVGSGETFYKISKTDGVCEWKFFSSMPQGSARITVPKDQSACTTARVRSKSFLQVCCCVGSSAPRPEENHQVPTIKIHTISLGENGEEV
Method in brief: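 Washed rat liver membranes (male Sprague-Dawley) in 50 mM Tris-HCl pH 7.7, 50-150 μg/mL protein. [3H]prazosin incubated 50 min at 25 °C, then filtration. Nonspecific binding with phentolamine 10⁻⁵ M. At least four test concentrations between 10⁻¹⁰ and 10⁻³ M, in duplicate. IC50 from logit-log plot, Ki by Cheng-Prusoff.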

[3] = biological target: Adrenergic receptor alpha-2 (Homo sapiens) (UniProt P08913+P18825+P18089); assay: Index is the ratio between ED50 value of Norepinephrine to test compound at alpha-2 adrenergic receptor
Method in brief: (§2)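 Dog saphenous vein strips, gassed 95% O2/5% CO2, 37 °C, pH 7.45, 2 g preload, isometric contraction. After 15-20 min equilibration, maximal NE contraction (1 × 10⁻⁴ M) and 60 min wash. Phenoxybenzamine 1 × 10⁻⁷ M for 30 min, 60 min washout. Control cumulative NE curve, washout 45-60 min, then cumulative test-agonist curve. Index = ED50 NE/ED50 CPD per experiment, averaged.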

[4] = biological target: Adrenergic receptor alpha-1 (Homo sapiens) (UniProt P35348+P25100+P35368); assay: Index is the ratio between ED50 value of Norepinephrine to test compound at alpha-1 adrenergic receptor
[5] = biological target: T1, Adrenergic receptor alpha-2; assay: The compound was evaluated for the binding affinity towards alpha-2 adrenergic receptor from rat cortex; method in brief: as §1
Canis familiaris [6] = species: Canis familiaris; assay: The compound was evaluated for the alpha-2-adrenergic activity in PBZ-pretreated dog saphenous vein as E max; assay type: functional; conditions: Canis lupus familiaris; method in brief: as §2
Oryctolagus cuniculus = species: Oryctolagus cuniculus; assay: The compound was evaluated for the alpha-1-adrenergic activity in isolated rabbit aortic tissue as E max; assay type: functional; conditions: Aorta
Method in brief: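 Rabbit aorta helical strip in Krebs buffer, pH 7.4, 37 °C, 2 g initial tension, isometric contraction. […] Washout every 10-15 min for 60-90 min, then cumulative test-compound curve in the same tissue. Index = ED50 NE/ED50 CPD, calculated per experiment, then averaged.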

Canis familiaris [7] = species: Canis familiaris; assay: The compound was evaluated for the alpha-2-adrenergic activity in PBZ-pretreated dog saphenous vein as EED50 CPD; assay type: functional, Canis lupus familiaris; method in brief: as §2

SMILES	IC50 [1] [nM]	IC50 [2] [nM]	Ki [2] [nM]	Ratio [3]	Ratio [4]	Ki [5] [nM]	Emax (Canis familiaris [6]) [%]	Emax (Oryctolagus cuniculus) [%]	ED50 (Canis familiaris [7])
Br.Oc1ccc2c(c1O)CC2C1=NCCN1 (stereo not given)	49	4400	1100	1.8	0.4	46	67	98	–
Br.Oc1ccc2c(c1O)CCC2C1=NCCN1 (stereo not given)	3.3	1570	350	22	12	3.1	102	124	–
Br.Oc1ccc2c(c1O)CCCC2C1=NCCN1 (stereo not given)	7	2500	400	188	13	6.5	102	114	–
Br.Oc1ccc2c(c1O)CCCCC2C1=NCCN1 (stereo not given)	4200	56000	13000	0.03	–	4000	–	–	350
